An excerpt weighted towards active compounds, which were near 4.2% of everything screened.
CHOP inh – inhibitors of CHOP promoter induction, primary screen, cell-based, unfolded protein response, luciferase reporter; 3.8% of 220,000 active; CHO-K1 CHOP-promoter luciferase, tunicamycin-induced, 15-18 h; inhibition, % at 10 µM;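 active = compounds that reduced the stress-induced luciferase reporter signal by more than about 70% of percent inhibition, limit read from the data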
UPR CHOP act – activators of apoptotic CHOP UPR arm, primary screen, cell-based, CHO-CHOP luciferase reporter, luminescence, uHTS; UPR activation; percent of tunicamycin response over DMSO baseline; activation, % at 10 µM; AID 449763, 2010; 0.34% of 330,000 active;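 active = at 10 µM dose, activation of 40% or more, normalized to positive control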
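System: CHO-CHOP luciferase reporter cell line | Buffer or medium: F12 medium containing 10% fetal bovine serum | Doses: One dose, 10 µM in 0.5% DMSO | Times: 6 h compound exposure at 37 °C after overnight seeding | Signal: Luciferase luminescence | Read-out: % activation vs tunicamycin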
UPR XBP1 act – activators of adaptive XBP1 UPR arm, primary screen, cell-based, CHO-XBP1 luciferase reporter, luminescence, uHTS; IRE1-XBP1 UPR activation; percent of tunicamycin response, DMSO as zero; activation, % at 20 µM; 0.33% of 330,000 active;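 active = versus positive control, 20 µM dose yields 30% or more activation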
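incubation = overnight seeding at 37 °C, 6 h compound treatment at 37 °C | assay system = CHO-XBP1 cells stably carrying IRE1-XBP1-driven luciferase reporter | input = 1000 cells per well | detection = luciferase luminescence | dosing = single point, 20 µM final compound, 1% DMSO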
TMEM16A inh – TMEM16A chloride channel inhibitors, primary screen, cell-based, HTS; Anoctamin-1 (Mus musculus), Q8BHY3; HEK293 TMEM16A/YFP iodide influx fluorescence, ionomycin; normalized B-score (activity score, 25-100; higher = stronger inhibition) at 10 µM; 1.2% of 310,000 active;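 active = ratio plate-corrected score three or more library SD toward inhibition, starting fluorescence score within five deviations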;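 also: score derived from kinetic fluorescence span divided by baseline fluorescence per well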
Lipid droplet – inhibitors of hepatocyte lipid droplet formation, primary screen, imaging, high-throughput imaging, BODIPY stain. AML12 mouse hepatocytes, oleate lipid droplets. inhibition, % at 6.5 µM. 0.4% of 240,000 active;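 active = lipid droplet intensity inhibited by at least 50%, with more than 500 cells counted; inconclusive = wells with under 300 cells, treated as cytotoxic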
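Material: mouse AML12 hepatocyte cell line, fixed after treatment; Timing: compound with oleate, overnight; Technique: high-content imaging of BODIPY-stained droplets and DAPI nuclei; Probe or stimulus: oleate, 100 µM final; Dosing: compound at 6.5 µM only.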
TMEM16A act – TMEM16A chloride channel activators or potentiators, primary screen, cell-based, HTS; Anoctamin-1 (Mus musculus), Q8BHY3; HEK293 TMEM16A/YFP-H148Q/I152L, iodide quench fluorescence; stronger effect = lower value; B-score at 10 µM; 0.3% of 340,000 active; AID 623877, 2012;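 active = fluorescence-ratio B-score plate-corrected deviation score at least 3 library SD below zero, with starting fluorescence score within 5 deviations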;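 also: channel opened by trigger with iodide after compound preincubation; score built on the fluorescence ratio of max minus min over baseline; more negative score means more quench and so TMEM16A activation or potentiation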
Hep lipid conf – hepatocyte lipid droplet accumulation inhibitors, confirmation, imaging, AML12 mouse hepatocytes, single concentration, high-content. shares compounds with Lipid droplet. BODIPY lipid droplet imaging; droplets induced with 100 µM oleic acid. inhibition, % at 5.2 µM. 65% of 870 active. AID 463183, 2010;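 active = inhibition of lipid droplet metric at least 50%, with more than 300 cells in each of four replicates; inconclusive = wells under 300 cells, flagged as toxic or low count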
AML12 tox img – AML12 hepatocyte cytotoxicity, counter-screen for hepatic lipid droplet formation project, imaging, DAPI nuclear morphology imaging | AID 463200, 2010 | AML12 mouse hepatocytes; stronger effect = higher value; cells fed 100 µM oleate overnight | shares compounds with Lipid droplet | 3% of 870 active | z-score at 5 µM; in the data active = z-score above about 6.3;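 also: compound exposure lasted overnight at 37 °C before fixation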
CHOP confirm – retest of CHOP induction inhibitors, confirmation, cell-based | shares compounds with CHOP inh | CHO-CHOP promoter luciferase reporter, tunicamycin-induced, luminescence | inhibition, % at 10 µM | 45% of 2,100 active | AID 504437, 2011;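 active = mean of three repeat readings of reporter signal inhibition above a set limit, cut at about 70% in these data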
UPR CHOP confirm – activators of apoptotic CHOP UPR arm, confirmation, cell-based, CHO-CHOP luciferase reporter, single concentration; shares compounds with UPR CHOP act; CHO-CHOP cells, CHOP-luciferase reporter luminescence; percent of tunicamycin response, DMSO as zero; activation, % at 10 µM; 64% of 1,000 active; AID 463112, 2010; in the data active = activation above about 33%
Of the large screens only hits and unclear results are named; the others gave an inactive call (follow-up assays come after a bar, where shown).

COC1/C=C/C=C(\C)Cc2cc(O)c(Cl)c(c2)N(C)C(=O)CC(OC(=O)C(C)C)C2(C)OC2C(C)C2CC1(O)NC(=O)O2 (stereo unspecified)	TMEM16A act -4.95 (no result: CHOP inh, UPR CHOP act, UPR XBP1 act, TMEM16A inh, Lipid droplet)
COC(=O)C1=C(c2cccc(C#N)c2)C[C@@H]2CC[C@H]1N2C(=O)N1CCC(C)CC1	none (no result: CHOP inh, TMEM16A inh, Lipid droplet)
Cc1ccc(/C=C2\C(=O)NC(=O)N(CCc3ccc(F)cc3)C2=O)o1	CHOP inh 104.7 | CHOP confirm inactive
O=c1oc2ccccc2c(O)c1C(c1ccc([N+](=O)[O-])cc1)c1c(O)c2ccccc2oc1=O	none (no result: UPR CHOP act, UPR XBP1 act, TMEM16A inh)
Cc1ccc(/C=C2\C(=O)NC(=O)N(Cc3ccccc3Cl)C2=O)o1	CHOP inh 105.0 | CHOP confirm inactive
CC1CCC/C=C/C2CC(O)CC2C(O)/C=C/C(=O)O1 (stereo unspecified)	UPR CHOP act 123.2, Lipid droplet 109.7 | Hep lipid conf 114.2 | AML12 tox img 16.8 | UPR CHOP confirm 103.0
Cc1ccc2c(c1)CC1(CN2C)C(=O)NC(=O)N(CCC2=CCCCC2)C1=O (stereo unspecified)	CHOP inh 107.2 (no result: Lipid droplet) | CHOP confirm inactive
O=c1[nH]c2ccccc2n1C1CCN(CCCC(c2ccc(F)cc2)c2ccc(F)cc2)CC1	none (no result: Lipid droplet) | CHOP confirm 116.9
O=C(COc1ccc(Br)cc1)N1CCN(C2CCCC2)CC1	none
COC(=O)C1CN(C#N)N(c2ccc(Cl)cc2)C12c1ccccc1-c1ccccc12 (stereo unspecified)	Lipid droplet 131.4 (no result: CHOP inh) | Hep lipid conf inconclusive | AML12 tox img 35.6
Cc1cc2ccccc2c(=O)n1CC(=O)NCC(=O)N1CCC2(CC1)OCCO2	none
O=C1NCN(c2ccccc2)C12CCNCC2	CHOP inh 100.9 (no result: Lipid droplet) | CHOP confirm inactive
Cc1ccc(OCC(=O)N2CCN(C3CCC(c4ccccc4)CC3)CC2)cc1 (stereo unspecified)	CHOP inh 93.3
OC(CNC1CCCCC1)C(F)(F)F (stereo unspecified)	none
O=C1NCN(c2ccccc2)C12CCN(CC1COc3ccccc3O1)CC2 (stereo unspecified)	none (no result: UPR CHOP act, UPR XBP1 act, TMEM16A inh, Lipid droplet, TMEM16A act)
Nc1c(C(=O)NCC2CCCO2)c2nc3ccccc3nc2n1Cc1ccco1 (stereo unspecified)	none
O=C1NC(=O)N(c2ccc3c(c2)OCO3)C(=O)/C1=C/c1cccs1	CHOP inh 106.4 | CHOP confirm inactive
Nc1c(C(=O)NC2CCCC2)c2nc3ccccc3nc2n1CC1CCCO1 (stereo unspecified)	CHOP inh 75.7 (no result: Lipid droplet)
O=C1CC(N2CCC(n3c(=O)[nH]c4ccccc43)CC2)C(=O)N1c1ccc(F)cc1 (stereo unspecified)	none
CCC(C(=O)N1CCC2(CC1)OCCO2)n1c2ccccc2c2nc(=O)cc(C)n21 (stereo unspecified)	none (no result: CHOP inh)

Bioassay records: PubChem, several laboratories
